Results pooled from the literature.
Compare with care: the assays were run in different laboratories.
BRD2 BD1: Bromodomain-containing protein 2, BD1 (BRD2, Homo sapiens, UniProt P25440)
PBRM1 BD2: Protein polybromo-1, BD2 (PBRM1, Homo sapiens, UniProt Q86U86)
PBRM1 BD1: Protein polybromo-1, BD1 (PBRM1, Homo sapiens, UniProt Q86U86)
Abl1: Tyrosine-protein kinase ABL1 (Abl1, Mus musculus, UniProt P00520)

Compound | target | assay | conditions | endpoint | value
CC(C)(C)c1ccc(NC(c2ccccc2)c2ccc3ccccc3c2O)cc1 (stereo not shown) | CAAX prenyl protease 2 (Homo sapiens, UniProt Q9Y256) | enzyme activity, inhibitor | 10 µM | remaining activity | < 40%
Cc1cnc(Nc2ccc(OCCN3CCCC3)cc2)nc1Nc1cccc(S(=O)(=O)NC(C)(C)C)c1 | BRD2 BD1 | thermal stability, DSF | 10 µM | ΔTm | 2.4 °C
Cc1ccc(C(=O)Nc2ccc(CN3CCN(C)CC3)c(C(F)(F)F)c2)cc1C#Cc1cnc2cccnn12 | Receptor tyrosine-protein kinase erbB-3 (ERBB3, Homo sapiens, UniProt P21860) | enzyme activity, inhibitor | 23.5 nM | remaining activity | 82%
CCCCCCN1CCCn2c1nc1c2c(=O)n(C)c(=O)n1C | Adenosine receptor A2b (ADORA2B, Homo sapiens, UniProt P29275) | ligand displacement, radioligand | 10 µM, cell membranes | inhibition | 9%
CC/C=C1\CCn2c1nc(=O)c1c(Cl)cccc12 | PBRM1 BD2 | thermal stability, DSF | 100 µM | ΔTm | -0.23 °C
Oc1ccc(-c2nc(-c3ccncc3)c(-c3ccc(F)cc3)[nH]2)cc1 | PBRM1 BD1 | thermal stability, DSF | 10 µM | ΔTm | 0 °C
CN(C)C1CCN(CC#Cc2nn(C3CCCC3)c3nc(NCc4ccccc4)ncc23)C1 (stereo not shown) | Tyrosine-protein kinase JAK1 (JAK1, Homo sapiens, UniProt P23458) | enzyme activity, inhibitor, FRET | 1 µM | inhibition | 0%
NS(=O)(=O)c1ccc(Nc2nc(-c3ccc(F)cc3)c3ccccc3n2)cc1 | Bromodomain-containing protein 2, BD2 (BRD2, Homo sapiens, UniProt P25440) | binding, competition with immobilised ligand | 1 µM | remaining binding | 10%
CCC/C=C1\CCn2c1nc(=O)c1c(Cl)cccc12 | PBRM1 BD2 | thermal stability, DSF | 100 µM | ΔTm | 3.03 °C
Cc1ccc(NC(=O)c2ccc(C)c(C(F)(F)F)c2)cc1C#Cc1nn(C2CCC(O)CC2)c2ncnc(N)c12 (stereo not shown) | Abl1 | cell-free assay | 10 µM | remaining signal | -2%
CC(C)(C)C/C=C1\CCn2c1nc(=O)c1c(Cl)cccc12 | Protein polybromo-1, bromodomain (PBRM1, Homo sapiens, UniProt Q86U86) | thermal stability, DSF | 100 µM | ΔTm | 7.06 °C
C[S+]([O-])c1ccc(-c2nc(-c3ccncc3)c(-c3ccc(F)cc3)[nH]2)cc1 (stereo not shown) | PBRM1 BD1 | thermal stability, DSF | 10 µM | ΔTm | 0.28 °C
CCC(/C=C1\CCn2c1nc(=O)c1cc(Cl)ccc12)CC | PBRM1 BD2 | thermal stability, DSF | 100 µM | ΔTm | 0.47 °C
Cc1cc2c(cc1N1C(=O)c3cccc4c(Cl)ccc(c34)C1=O)n(C)c(=O)n2C | BRD2 BD1 | thermal stability, DSF | 10 µM | ΔTm | 0.3 °C
CCC(CC)CC1CCn2c1nc(=O)c1c(Cl)cccc12 (racemic) | PBRM1 BD2 | thermal stability, DSF | 100 µM | ΔTm | 2.66 °C
CCCOc1ccc(OC)c(F)c1C(=O)c1ccc(C(=O)N[C@@H]2CNC[C@H]2NC(=O)c2ccc3[nH]ncc3c2)cc1 | Abl1 | enzyme activity, inhibitor | 10 µM | remaining activity | 63%
